Test results as given in paper PMC5761012 (Journal of Pharmaceutical Analysis, 2013).

How the values were obtained:
[1] = Analyte stability in human plasma and phosphate buffer; format: in vitro ADME; conditions: for time stable at ambient temperature / reduction of the concentration after three freeze–thaw cycles: QC samples; for time stable at ambient temperature: human plasma and phosphate buffer, three concentration levels; for reduction of the concentration after three freeze–thaw cycles: −20 °C to room temperature; for time stable in auto-sampler conditions: processed QC samples, 15 °C
Summary of the method: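 Processed QC samples in human plasma and pH 7.4 phosphate buffer were tested at three concentration levels, three replicates each. Conditions were 6 h at ambient temperature, or three freeze (−20 °C)/thaw (room temperature) cycles followed by 24 h at 15 °C in the auto-sampler. Separately, samples were held 96 h at 4 °C. Mean UPLC–ESI-MS/MS concentrations were compared with freshly prepared QC samples.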

[2] = system: human plasma proteins; assay: Human plasma protein binding by equilibrium dialysis with UPLC-MS/MS; format: in vitro ADME; conditions: for Kd at 72 h: human, human plasma (equilibrium dialysis against phosphate buffer); for maximum binding ability β: modified Scatchard equation, extract 1.2 to 60 μg/mL, human plasma, Pt 71.28 g/L
Summary of the method: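 Blank human plasma was placed in 10 kDa dialysis bags (pre-soaked in pH 7.4 phosphate buffer) and dialysed at 4 °C for 72 h against buffer containing the aqueous plant extract (1.2–60 µg/mL). Inside-bag concentration gave total drug; outside gave free drug. Analysis was by UPLC–ESI-MS/MS after methanol/formic acid protein precipitation, with matrix-specific 1/x² weighted calibration. Parameters came from a modified Scatchard fit using Pt 71.28 g/L (Lowry) and plasma water 99.25%.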

| SMILES | time stable at ambient temperature [1] | reduction of the concentration after three freeze–thaw cycles [1] | time stable in auto-sampler conditions [1] | Kd at 72 h [2] | maximum binding ability β [2] |
| --- | --- | --- | --- | --- | --- |
| O=c1cc(-c2ccc(O)c(O)c2)oc2c([C@@H]3O[C@H](CO)[C@@H](O)[C@H](O)[C@H]3O)c(O)cc(O)c12 [orientin] | at least 6 h | < 10% | ≥ 24 h | 26.6 µM | 2.685 µmol/g |
| C[C@@H]1O[C@@H](Oc2c(-c3ccc(O)c(O)c3)oc3cc(O)cc(O)c3c2=O)[C@H](O)[C@H](O)[C@H]1O [quercitrin] | at least 6 h | < 10% | ≥ 24 h | 5.29 µM | 0.6420 µmol/g |
| O=c1cc(-c2ccc(O)cc2)oc2c([C@@H]3O[C@H](CO)[C@@H](O)[C@H](O)[C@H]3O)c(O)cc(O)c12 [vitexin] | at least 6 h | < 10% | ≥ 24 h | 19.7 µM | 1.650 µmol/g |
